Molecules are shown by their SMILES. The source made the active and inactive calls. The calls are words filed in the database; no cut-off is given here.

We go through 8 compounds from ChEMBL document CHEMBL2021826, “Ester and carbamate ester derivatives of Biochanin A: synthesis and in vitro evaluation of estrogenic and antiproliferative activities” (Bioorg Med Chem, 2012).

Assay [1] in a line: Estrogenic activity at estrogen receptor in human Ishikawa cells assessed as induction of alkaline phosphatase expression after 72 hrs by microplate reader. Format: cell-based. The gist of the method: (§1)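 Ishikawa cells plated at 12,000/well in phenol red-free MEM, 1 µg/mL insulin, 5% DCC-FBS. Compounds up to 10 µM, or DMSO (0.1% final), added 24 h after plating. Alkaline phosphatase activity read 72 h later on a plate reader, as % of vehicle-treated cells. […] Three independent experiments in triplicate.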

Assay [2] can be described thus: Estrogenic activity at estrogen receptor in human MCF7:D5L cells co-expressing ERE assessed as induction of luciferase gene expression after 16 hrs by microplate reader. Format: cell-based. The gist of the method:
(§2)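 MCF-7:D5L cells (MCF-7 stably carrying ERE-driven luciferase reporter) plated at 12,000/well in phenol red-free MEM with 1 µg/mL insulin and 5% DCC-FBS. Compounds up to 10 µM, or DMSO (0.1% final), added 72 h after plating. Luciferase read 16 h later, as % of vehicle. Three independent experiments in triplicate.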

Assay [3] is filed under the species Homo sapiens. Kind of assay: Estrogenic activity at estrogen receptor in human MCF7:D5L cells co-expressing ERE assessed as induction of luciferase gene expression at 1 micoM after 16 hrs by microplate reader relative to untreated vehicle control. The format is cell-based. The gist of the method: as §2
The species entered for assay [4] is Homo sapiens. Nature of the assay: Estrogenic activity at estrogen receptor in human MCF7:D5L cells co-expressing ERE assessed as induction of luciferase gene expression at 10 micoM after 16 hrs by microplate reader relative to untreated vehicle control. Format: cell-based. The gist of the method: as §2
The subject of assay [5] is Ishikawa. Kind of assay: Estrogenic activity at estrogen receptor in human Ishikawa cells assessed as induction of alkaline phosphatase expression at 10 uM after 72 hrs by microplate reader relative to untreated vehicle control. The format is cell-based. In short, it runs like this:
as §1

The test system of assay [6] is Ishikawa. Kind of assay: Growth stimulation of human Ishikawa cells at 10 uM after 72 hrs by MTT assay. The format is functional, cell-based. On the technique in general: Tetrazolium dyes change colour on reduction, which living cells bring about.
Assay [7] has as its system MCF7. Nature of the assay: Stimulation of proliferation of estrogen-deficient human MCF7 cells after 72 hrs by MTT assay. To be noted: MCF7, 72 h.
In assay [8] the test system is MCF7. Nature of the assay: Antiproliferative activity against estrogen-deficient human MCF7 cells at 10 uM after 72 hrs by MTT assay relative to untreated vehicle control. Format: functional. In short, it runs like this: (§3)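 MCF-7 cells plated at 8000/well in phenol red-free MEM with 1 µg/mL insulin and 5% DCC-FBS (estrogen-free). Compounds up to 10 µM (0.01–10 µM), or DMSO vehicle at 0.1% final, added 24 h after plating. MTT conversion read 72 h later at 550 and 690 nm (reference), as % of vehicle. […] Three independent experiments in triplicate.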

Assay [9] relates to Ishikawa. Nature of the assay: Estrogenic activity at estrogen receptor in human Ishikawa cells assessed as induction of alkaline phosphatase expression at 1 uM after 72 hrs by microplate reader relative to untreated vehicle control. Format: cell-based. The gist of the method:
as §1

The test system of assay [10] is MCF7. Kind of assay: Growth stimulation of estrogen-deficient human MCF7 cells at 0.01 to 10 uM after 72 hrs by MTT assay. Format: functional, cell-based. In short, it runs like this:
as §3

For assay [11], the system named is MCF7. Nature of the assay: Antiproliferative activity against estrogen-deficient human MCF7 cells at 1 uM after 72 hrs by MTT assay relative to untreated vehicle control. The format is functional. In short, it runs like this:
as §3

Assay [12] deals with MCF7. Kind of assay: Growth stimulation of human MCF7:D5L cells co-expressing ERE assessed as increase in viable cell number by MTT assay. Format: functional, cell-based.
The species entered for assay [13] is Homo sapiens. Nature of the assay: Estrogenic activity at estrogen receptor in human MCF7:D5L cells co-expressing ERE assessed as induction of luciferase gene expression at => 0.1 nM after 16 hrs by microplate reader in presence of 100 nM ER destabilizer fulvestrant. Format: cell-based. In short, it runs like this:
(§4)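 Separate wells received 100 nM PPT, or 100 nM MPP with or without 100 nM DPN, added 72 h after plating. Luciferase measured 16 h later relative to vehicle. Mean ± SEM, three experiments in triplicate; t-test vs vehicle.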

Assay [14] deals with MCF7. Nature of the assay: Antiproliferative activity against estrogen-deficient human MCF7 cells after 72 hrs by MTT assay. The format is functional, cell-based. The following applies: MCF7, 72 h. In short, it runs like this:
as §3

For assay [15], the system named is Ishikawa. Nature of the assay: Estrogenic activity at estrogen receptor in human Ishikawa cells assessed as induction of alkaline phosphatase expression at => 0.1 nM after 72 hrs by microplate reader relative to untreated vehicle control in presence of 100 nM ER destabilizer fulvestrant. Format: cell-based. The gist of the method: (§5)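 Separate wells received 100 nM PPT, or 100 nM MPP with or without 100 nM DPN. AlkP activity read 72 h after dosing, relative to vehicle. Mean ± SEM of three experiments in triplicate; t-test vs vehicle.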

For assay [16], the system named is Ishikawa. Kind of assay: Estrogenic activity at estrogen receptor in human Ishikawa cells assessed as induction of alkaline phosphatase expression at 100 nM after 72 hrs by microplate reader. The format is cell-based. In short, it runs like this: as §5
A short description of assay [17]: Estrogenic activity at estrogen receptor in human Ishikawa cells assessed as induction of alkaline phosphatase expression at 100 nM after 72 hrs by microplate reader relative to estradiol in presence of 100 nM ERalpha antagonist MPP. The format is functional. In short, it runs like this: as §5
Assay [18] is filed under the species Homo sapiens. Nature of the assay: Estrogenic activity at estrogen receptor in human MCF7:D5L cells co-expressing ERE assessed as induction of luciferase gene expression at 100 nM after 16 hrs by microplate reader in presence of 100 nM ERalpha antagonist MPP. The format is functional, cell-based. The gist of the method: as §4
The species entered for assay [19] is Homo sapiens. Kind of assay: Estrogenic activity at estrogen receptor in human MCF7:D5L cells co-expressing ERE assessed as induction of luciferase gene expression at 100 nM after 16 hrs by microplate reader relative to untreated vehicle control. The format is cell-based. In short, it runs like this: as §4
The subject of assay [20] is Ishikawa. Kind of assay: Inhibition of estradiol-stimulated cell proliferation of human Ishikawa cells at 10 uM after 72 hrs by MTT assay. The format is functional, cell-based.
The test system of assay [21] is MDA-MB-231. Kind of assay: Antiproliferative activity against ERalpha-deficient human MDA-MB-231 cells assessed as inhibition of cell proliferation at 10 uM after 72 hrs by MTT assay. Format: functional. To be noted: MDA-MB-231, 72 h. In short, it runs like this:
(§6)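 MDA-MB-231 breast adenocarcinoma cells in phenol red-free MEM with 1 µg/mL insulin and 5% dextran-coated charcoal-treated FBS. Compound added 24 h after plating, DMSO vehicle at 0.1% final. Viable cells read 72 h later as MTT-formazan absorbance, 550 minus 690 nm reference, expressed as % of vehicle-treated cells.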

Assay [22] relates to MDA-MB-231. Nature of the assay: Antiproliferative activity against ERalpha-deficient human MDA-MB-231 cells assessed as inhibition of cell proliferation at 1 uM after 72 hrs by MTT assay. The format is functional, cell-based. The gist of the method:
as §6

The subject of assay [23] is Ishikawa. Nature of the assay: Inhibition of estradiol-stimulated cell proliferation of human Ishikawa cells at 1 uM after 72 hrs by MTT assay. Format: functional, cell-based.

As to `COc1ccc(-c2coc3cc(O)cc(O)c3c2=O)cc1` [BIOCHANIN], the results for the EC50 (in assay [1]; in assay [2]; in the assay on MCF7 [7]) were 420 nM, 300 nM and 210 nM, respectively. Besides, the Efficacy was 490% in the assay filed under Homo sapiens [3]; 733% in the assay listed under Homo sapiens [4]; 309% in the assay with Ishikawa [5]; 167% with MCF7 [8]; 310% in the assay on Ishikawa [9]; 161% in the assay with MCF7 [11]. Moreover, the outcome with Ishikawa [6] and in the assay with MCF7 [10] was Active.
Consider `COc1ccc(-c2coc3cc(OC(=O)CBr)cc(O)c3c2=O)cc1`, for which the outcome in the assay on MCF7 [12] was inactive. In addition, the concentration for a half-maximal effect (EC50) (in general, the concentration that produces a half-maximal response) in assay [1] was 520 nM; in [2], 180 nM; with MCF7 [7] it was 280 nM. Moreover, the Efficacy in the assay listed under Homo sapiens [3] amounted to 584%; in the assay listed under Homo sapiens [4] it was 1320%; in the assay on Ishikawa [5], 387%; in the assay on MCF7 [8] it was 154%; with Ishikawa [9] it was 332%; in the assay with MCF7 [11], 156%. In the assay on MCF7 [10], the outcome was Active.
Turning to `C[C@]12CC[C@@H]3c4ccc(O)cc4CC[C@H]3[C@@H]1CC[C@@H]2O` [ESTRADIOL], the values for the EC50 (in [1]; in assay [2]; with MCF7 [14]) were 0.0246 nM, 0.0196 nM and 0.0064 nM, respectively. In addition, the Efficacy was 402% in the assay filed under Homo sapiens [3]; 402% in the assay filed under Homo sapiens [4]; 440% with Ishikawa [5]; 185% in the assay with MCF7 [8]; 440% with Ishikawa [9]; 185% in the assay with MCF7 [11]. Moreover, the result in the assay listed under Homo sapiens [13] and with Ishikawa [15] was inactive.
On to `COc1ccc(-c2coc3cc(OC(=O)NCCCl)cc(O)c3c2=O)cc1`, for which the outcome with MCF7 [12] was inactive. For the same compound, the half-maximal effective concentration (EC50) in assay [1] is 660 nM; in assay [2] it was 140 nM; in the assay with MCF7 [7], 680 nM. For the same compound, the Efficacy stood at 635% in the assay listed under Homo sapiens [3]; 1140% in the assay filed under Homo sapiens [4]; 445% with Ishikawa [5]; 166% in the assay on MCF7 [8]; 295% in the assay with Ishikawa [9]; 139% in the assay with MCF7 [11]. For the same compound, the result in the assay on MCF7 [10] was Active.
With `COc1ccc(-c2coc3cc(OC(=O)CCl)cc(O)c3c2=O)cc1`, the result in the assay with MCF7 [12] was inactive. Also, the EC50 in [1] turned out to be 470 nM; in assay [2] it was 140 nM; in the assay on MCF7 [7], 550 nM. In addition, the Efficacy in the assay filed under Homo sapiens [3] turned out to be 823%; in the assay filed under Homo sapiens [4], 1310%; in the assay on Ishikawa [5] it was 354%; with MCF7 [8], 155%; in the assay with Ishikawa [9], 314%; in the assay with MCF7 [11] it was 152%. In addition, the outcome in the assay with MCF7 [10] was Active.
As for `COc1ccc(-c2coc3cc(OC(=O)NCCBr)cc(O)c3c2=O)cc1`, the result in the assay with MCF7 [12] was inactive. Moreover, the EC50 in [1] was 620 nM; in [2], 220 nM; in the assay with MCF7 [7], 420 nM. For the same compound, the Efficacy in the assay filed under Homo sapiens [3] stood at 531%; in the assay listed under Homo sapiens [4], 1050%; with Ishikawa [5], 440%; with MCF7 [8] it was 145%; with Ishikawa [9] it was 302%; in the assay with MCF7 [11] it was 151%. Besides, the result with MCF7 [10] was Active.
For the compound `CCCc1c(-c2ccc(O)cc2)nn(-c2ccc(O)cc2)c1-c1ccc(O)cc1` [PROPYLPYRAZOLETRIOL], the result in the assay on Ishikawa [16] and in the assay listed under Homo sapiens [19] was Active. In [17], the Activity amounted to 70%. Besides, in the assay listed under Homo sapiens [18], the result was inactive.
For `CCCCCCCCCCCNC(=O)Oc1cc(O)c2c(=O)c(-c3ccc(OC)cc3)coc2c1`, the inhibition entry with Ishikawa [20] and with Ishikawa [23] was “Active” in each case. The outcome with MCF7 [12] and in the assay on MCF7 [10] was inactive. Besides, in the assay with MDA-MB-231 [21], the inhibition (as a rule, the share of the control response that was lost under treatment) at 10 µM worked out at 21%. The 50% effective concentration (EC50) in assay [1] turned out to be 1700 nM; in [2], 320 nM. Moreover, in the assay on MDA-MB-231 [22], the inhibition entry was “inactive”. Moreover, the Efficacy in the assay listed under Homo sapiens [3] turned out to be 524%; in the assay listed under Homo sapiens [4], 803%; in the assay on Ishikawa [5], 375%; in the assay on MCF7 [8], 108%; with Ishikawa [9] it was 203%; in the assay on MCF7 [11], 117%.
